# Measurements collected from several papers.
# Compare with care: the assays were run in different laboratories.
# D14: D14 (Arabidopsis thaliana, UniProt Q9SQR3)
# AMY2: Pancreatic alpha-amylase (AMY2, Sus scrofa, UniProt P00690)
SMILES,target,assay,setting,endpoint,result
CC1=C(/C=C/C(C)=C/C=O)C(C)(C)CCC1,D14,"thermal stability, DSF",1 µM,ΔTm,0 °C
C#Cc1cc(-c2cc(Nc3nc(N[C@@H](C)c4ccc(F)cn4)ncc3Cl)n[nH]2)ccc1C=O,"Ribosomal protein S6 kinase alpha-1 (RPS6KA1, Homo sapiens, UniProt Q15418)","enzyme activity, inhibitor",0.2 µM,inhibition,56.8%
O=C1C[C@@H](c2ccc(O)cc2)Oc2cc(O)cc(O)c21,AMY2,"enzyme activity, inhibitor",50 µM,inhibition,33.3%
CC(=O)/C=C/C=C(C)/C=C/C1=C(C)CCCC1(C)C,D14,"thermal stability, DSF",50 µM,ΔTm,1.3 °C
C1=C/COCc2cc(ccc2OCCN2CCCC2)Nc2nccc(n2)-c2cccc(c2)COC/1,"MAP kinase-activated protein kinase 5 (MAPKAPK5, Homo sapiens, UniProt Q8IW41)",binding,0.1 µM,remaining binding,75%
Cc1cc(O)c(-c2ccc([C@@H](C)CN(C)C)cc2)c2c1[nH]c(=O)c1sccc12,"Serine-protein kinase ATM (ATM, Homo sapiens, UniProt Q13315)","cell-free assay, inhibitor","0.1 µM, lysate",inhibition,6.43%
CC1=CC(O/C=C2/C(=O)OC3c4ccccc4CC23)OC1=O (racemic),D14,thermal stability,50 µM,ΔTm,-7.73 °C
Cc1cc(F)cc2c(CCC(=O)N[C@@H]3C(=O)NC[C@H]3O)c(-c3ccc(F)cc3)[nH]c12,"Muscarinic acetylcholine receptor M2 (CHRM2, Homo sapiens, UniProt P08172)",cell-free assay,10 µM,inhibition,-4%
O=c1cc(-c2ccc(O)cc2)oc2c(Br)c(O)c(Br)c(O)c12,AMY2,"enzyme activity, inhibitor",50 µM,inhibition,69.3%
CCCCC(=O)Nc1ccc(-c2ccc3ncn(CCC)c(=O)c3c2)cn1,"Ephrin type-A receptor 5 (EPHA5, Homo sapiens, UniProt P54756)","binding, competition with immobilised ligand",0.5 µM,remaining binding,84%
O=C1C[C@@H](c2ccccc2)Oc2cc(O)cc(O)c21,AMY2,"enzyme activity, inhibitor",50 µM,inhibition,25.2%
C[C@]1(O)CCCN(c2nc(Nc3ccc(S(=O)(=O)N[C@H]4CC[C@H](CN5CCN(c6ccc(C7CCC(=O)NC7=O)cc6F)CC5)CC4)cc3Cl)ncc2C(F)(F)F)C1 (stereo partly shown),"Cyclin-dependent kinase 4, with cyclin D3 (CDK4, Homo sapiens, UniProt P11802)","binding, competition with immobilised ligand",1 µM,remaining binding,100%
O=c1c(O)c(-c2ccc(O)c(O)c2)oc2cc(O)cc(O)c12,AMY2,"enzyme activity, inhibitor",50 µM,inhibition,94.1%
CC(=O)/C=C/C=C(C)/C=C/C1=C(C)CC(O)CC1(C)C (stereo in doubt),D14,"thermal stability, DSF",100 µM,ΔTm,4.84 °C
COc1cc(O)c2c(c1)O[C@H](c1ccccc1)CC2=O,AMY2,"enzyme activity, inhibitor","50 µM, 30 min",inhibition,12.7%
CC1=C(/C=C/C(C)=C/C=O)C(C)(C)C[C@H](O)C1,D14,"thermal stability, DSF",10 µM,ΔTm,0.16 °C
